ChEMBL document CHEMBL4811231, “Discovery and structural optimization of 3-O-β-chacotriosyl oleanane-type triterpenoids as potent entry inhibitors of SARS-CoV-2 virus infections” (Eur J Med Chem, 2021)
The source made the active and inactive calls. The rule behind the calls is not given here.

System: Vesicular stomatitis virus
Assay: Antiviral activity against pseudotype VSV harbouring glycoprotein infected human 293T/ACE2 cells assessed as inhibition of viral infection measured after 48 hrs by luciferase reporter gene assay
Format: functional, organism-based
In short: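 293T-ACE2 cells (20,000/well) were seeded and treated 24 h later with graded compound concentrations mixed with pseudovirus supernatant, then incubated 48 h. The HIV-based pseudovirus (pNL4-3.Luc.R-E-) carried SARS-CoV-2 S or VSV-G and was made by co-transfecting HEK293T cells; supernatant was harvested at 48 h and filtered (0.45 µm). Read-out was luciferase activity in cell lysates. Sal-C was the positive control.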

C[C@@H]1O[C@@H](O[C@H]2[C@H](O[C@H]3CC[C@]4(C)[C@H]5CC=C6[C@@H]7CC(C)(C)CC[C@]7(C(=O)NCc7ccccc7F)CC[C@@]6(C)[C@]5(C)CC[C@H]4C3(C)C)O[C@H](CO)[C@@H](O[C@@H]3O[C@@H](C)[C@H](O)[C@@H](O)[C@H]3O)[C@@H]2O)[C@H](O)[C@H](O)[C@H]1O
inhibition: inactive

C[C@@H]1O[C@@H](O[C@H]2[C@H](O[C@H]3CC[C@]4(C)[C@H]5CC=C6[C@@H]7CC(C)(C)CC[C@]7(C(=O)NCc7cccs7)CC[C@@]6(C)[C@]5(C)CC[C@H]4C3(C)C)O[C@H](CO)[C@@H](O[C@@H]3O[C@@H](C)[C@H](O)[C@@H](O)[C@H]3O)[C@@H]2O)[C@H](O)[C@H](O)[C@H]1O
inhibition: inactive

C[C@@H]1O[C@@H](O[C@H]2[C@H](O[C@H]3CC[C@]4(C)[C@H]5CC=C6[C@@H]7CC(C)(C)CC[C@]7(C(=O)NCc7ccccc7)CC[C@@]6(C)[C@]5(C)CC[C@H]4C3(C)C)O[C@H](CO)[C@@H](O[C@@H]3O[C@@H](C)[C@H](O)[C@@H](O)[C@H]3O)[C@@H]2O)[C@H](O)[C@H](O)[C@H]1O
inhibition: inactive

COc1ccccc1NC(=O)[C@]12CCC(C)(C)C[C@H]1C1=CC[C@@H]3[C@@]4(C)CC[C@H](O[C@@H]5O[C@H](CO)[C@@H](O[C@@H]6O[C@@H](C)[C@H](O)[C@@H](O)[C@H]6O)[C@H](O)[C@H]5O[C@@H]5O[C@@H](C)[C@H](O)[C@@H](O)[C@H]5O)C(C)(C)[C@@H]4CC[C@@]3(C)[C@]1(C)CC2
inhibition: inactive
